Experiment [1] deals with Hepatitis C virus. The experiment can be described thus: Antiviral activity against Hepatitis C virus genotype 1a by ELISA. The class given is functional, organism-based, Hepacivirus hominis, subtype 1a. The gist of the method:
(§1)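 EC50 values are means of at least two experiments, with at most threefold variation between them.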

The subject of experiment [2] is Hepatitis C virus. The experiment in a line: Antiviral activity against Hepatitis C virus genotype 1b by FRET assay. It counts as functional, organism-based, Hepacivirus hominis. The gist of the method:
as §1

The test system of experiment [3] is Bovine viral diarrhea virus 1. The experiment in a line: Antiviral activity against Bovine viral diarrhea virus by luciferase assay. The class given is functional, organism-based. A digest of the protocol: as §1
Setting [4] is: Bovine viral diarrhea virus isolates and strains.

pEC50: −log10 of the molar value. A value given as a limit tells only on which side of the number the result lay.

The pEC50 is −log10 of the EC50, conventionally taken in molar units. Turning to `O=C(Nc1ccc(/C=C/c2ccc(NC(=O)[C@@H]3CCCN3C(=O)[C@@H](O)C3CCCCC3)cc2)cc1)[C@@H]1CCCN1C(=O)[C@@H](O)C1CCCCC1`, the pEC50 in the experiment with Hepatitis C virus [1] (Hepatitis C virus, subtype 1a) is 6.01; in the experiment on Hepatitis C virus [2] (Hepatitis C virus, genotype 1b), 7.20; in experiment [3] (setting [4]), 5.17.
`CC(C)(C)OC(=O)N[C@H](C(=O)N1CCC[C@H]1C(=O)Nc1ccc(C#Cc2ccc(NC(=O)[C@@H]3CCCN3C(=O)[C@@H](NC(=O)OC(C)(C)C)c3ccccc3)cc2)cc1)c1ccccc1`: the pEC50 was < 5.00 in the experiment on Hepatitis C virus [1] (Hepatitis C virus, subtype 1a); > 8.34 in the experiment on Hepatitis C virus [2] (Hepatitis C virus, genotype 1b); < 5.00 in experiment [3] (setting [4]).
As for `CCCOC(=O)N[C@@H](C(=O)N1CCC[C@H]1C(=O)Nc1ccc(C#Cc2ccc(NC(=O)[C@@H]3CCCN3C(=O)[C@H](NC(=O)OCCC)c3ccccc3)cc2)cc1)c1ccccc1`, the pEC50 with Hepatitis C virus [1] (Hepatitis C virus, subtype 1a) was 7.06; with Hepatitis C virus [2] (Hepatitis C virus, genotype 1b), 9.80; in experiment [3] (setting [4]) it was < 5.00.
In the case of `O=C(Nc1ccc(C#Cc2ccc(NC(=O)[C@@H]3CCCN3C(=O)C(c3ccccc3)N3CC[C@H](O)C3)cc2)cc1)[C@@H]1CCCN1C(=O)C(c1ccccc1)N1CC[C@H](O)C1` (stereo partly drawn), the negative-log EC50 (pEC50) in the experiment on Hepatitis C virus [1] (Hepatitis C virus, subtype 1a) was 8.52; with Hepatitis C virus [2] (Hepatitis C virus, genotype 1b), 9.30; in experiment [3] (setting [4]) it was < 5.00.
On to `CN1CCN(C(C(=O)N2CCC[C@H]2C(=O)Nc2ccc(C#Cc3ccc(NC(=O)[C@@H]4CCCN4C(=O)C(c4ccccc4)N4CCN(C)CC4)cc3)cc2)c2ccccc2)CC1` (single isomer, unassigned; diastereomer 2), for which the negative-log EC50 (pEC50) in the experiment on Hepatitis C virus [1] was 5.57; with Hepatitis C virus [2] it was 8.36; in experiment [3], 5.87.
With `CC(C)OC(=O)N[C@@H](C(=O)N1CCC[C@H]1C(=O)Nc1ccc(C#Cc2ccc(NC(=O)[C@@H]3CCCN3C(=O)[C@H](NC(=O)OC(C)C)c3ccccc3)cc2)cc1)c1ccccc1`, the negative-log EC50 (pEC50) in the experiment with Hepatitis C virus [1] (Hepatitis C virus, subtype 1a) was 6.86; with Hepatitis C virus [2] (Hepatitis C virus, genotype 1b) it was 9.55; in experiment [3] (setting [4]), < 5.00.
Turning to `CC(=O)N(C)C(C(=O)N1CCC[C@H]1C(=O)Nc1ccc(C#Cc2ccc(NC(=O)[C@@H]3CCCN3C(=O)C(c3ccccc3)N(C)C(C)=O)cc2)cc1)c1ccccc1` (single isomer, unassigned; diastereomer 1), the negative logarithm of the EC50 (pEC50) in the experiment with Hepatitis C virus [1] was 5.61; in the experiment with Hepatitis C virus [2], 7.24.
Turning to `O=C(Nc1ccc(/C=C/c2ccc(NC(=O)[C@@H]3CCCN3C(=O)c3nccc4ccccc34)cc2)cc1)[C@@H]1CCCN1C(=O)c1nccc2ccccc12`, the pEC50 is 6.41 in the experiment on Hepatitis C virus [1] (Hepatitis C virus, subtype 1a); 7.66 with Hepatitis C virus [2] (Hepatitis C virus, genotype 1b); < 5.00 in experiment [3] (setting [4]).
With `CN(C)[C@@H](C(=O)N1CCC[C@H]1C(=O)Nc1ccc(C#Cc2ccc(NC(=O)[C@@H]3CCCN3C(=O)[C@@H](c3ccccc3)N(C)C)cc2)cc1)c1ccccc1`, the negative-log EC50 (pEC50) is > 8.34 in the experiment on Hepatitis C virus [1] (Hepatitis C virus, subtype 1a); > 8.34 with Hepatitis C virus [2] (Hepatitis C virus, genotype 1b); 5.72 in experiment [3] (setting [4]).
Consider `CCOC(=O)N[C@@H](C(=O)N1CCC[C@H]1C(=O)Nc1ccc(C#Cc2ccc(NC(=O)[C@@H]3CCCN3C(=O)[C@H](NC(=O)OCC)c3ccccc3)cc2)cc1)c1ccccc1`, for which the negative-log EC50 (pEC50) with Hepatitis C virus [1] (Hepatitis C virus, subtype 1a) was 6.94; with Hepatitis C virus [2] (Hepatitis C virus, genotype 1b), 10.74; in experiment [3] (setting [4]), < 5.00.
The corresponding values for `CC(C)C(=O)N[C@@H](C(=O)N1CCC[C@H]1C(=O)Nc1ccc(C#Cc2ccc(NC(=O)[C@@H]3CCCN3C(=O)[C@H](NC(=O)C(C)C)c3ccccc3)cc2)cc1)c1ccccc1` are 7.15, 11.70 and < 5.00.
As to `CS(=O)(=O)N[C@@H](C(=O)N1CCC[C@H]1C(=O)Nc1ccc(C#Cc2ccc(NC(=O)[C@@H]3CCCN3C(=O)[C@H](NS(C)(=O)=O)c3ccccc3)cc2)cc1)c1ccccc1`, the pEC50 in the experiment with Hepatitis C virus [1] (Hepatitis C virus, subtype 1a) is 7.15; with Hepatitis C virus [2] (Hepatitis C virus, genotype 1b), > 8.34; in experiment [3] (setting [4]) it was < 5.00.
The corresponding values for `N[C@H](C(=O)N1CCC[C@H]1C(=O)Nc1ccc(C#Cc2ccc(NC(=O)[C@@H]3CCCN3C(=O)[C@@H](N)c3ccccc3)cc2)cc1)c1ccccc1` are < 5.03, > 8.34 and < 5.00.
Consider `CC(=O)N(C)C(C(=O)N1CCC[C@H]1C(=O)Nc1ccc(C#Cc2ccc(NC(=O)[C@@H]3CCCN3C(=O)C(c3ccccc3)N(C)C(C)=O)cc2)cc1)c1ccccc1` (single isomer, unassigned; diastereomer 2), for which the pEC50 was < 5.30 in the experiment on Hepatitis C virus [1], 6.20 in the experiment on Hepatitis C virus [2] and < 5.00 in experiment [3] (setting [4]).
Turning to `O=C(Nc1ccc(C#Cc2ccc(NC(=O)[C@@H]3CCCN3C(=O)C(c3ccccc3)N3CC[C@@H](O)C3)cc2)cc1)[C@@H]1CCCN1C(=O)C(c1ccccc1)N1CC[C@@H](O)C1` (stereo partly drawn), the pEC50 in the experiment with Hepatitis C virus [1] (Hepatitis C virus, subtype 1a) is 8.85; with Hepatitis C virus [2] (Hepatitis C virus, genotype 1b), 10.03; in experiment [3] (setting [4]), 5.48.
Consider `CN(C)[C@@H](Cc1ccccc1)C(=O)N1CCC[C@H]1C(=O)Nc1ccc(C#Cc2ccc(NC(=O)[C@@H]3CCCN3C(=O)[C@H](Cc3ccccc3)N(C)C)cc2)cc1`, for which the pEC50 in the experiment on Hepatitis C virus [1] (Hepatitis C virus, subtype 1a) is 5.49; in the experiment on Hepatitis C virus [2] (Hepatitis C virus, genotype 1b) it was 6.30; in experiment [3] (setting [4]), 5.83.
With `N[C@@H](C(=O)N1CCC[C@H]1C(=O)Nc1ccc(C#Cc2ccc(NC(=O)[C@@H]3CCCN3C(=O)[C@H](N)c3ccccc3)cc2)cc1)c1ccccc1`, the pEC50 is 6.04 in the experiment on Hepatitis C virus [1] (Hepatitis C virus, subtype 1a); > 8.34 in the experiment with Hepatitis C virus [2] (Hepatitis C virus, genotype 1b); 5.42 in experiment [3] (setting [4]).
Take `C[C@H](C(=O)N1CCC[C@H]1C(=O)Nc1ccc(/C=C/c2ccc(NC(=O)[C@@H]3CCCN3C(=O)[C@@H](C)c3ccccc3)cc2)cc1)c1ccccc1`: the pEC50 in the experiment on Hepatitis C virus [1] (Hepatitis C virus, subtype 1a) is < 5.00; in experiment [3] (setting [4]), < 5.00.
`C[C@@H](C(=O)N1CCC[C@H]1C(=O)Nc1ccc(/C=C/c2ccc(NC(=O)[C@@H]3CCCN3C(=O)[C@H](C)c3ccccc3)cc2)cc1)c1ccccc1`: the pEC50 with Hepatitis C virus [1] (Hepatitis C virus, subtype 1a) was 6.11; in experiment [3] (setting [4]), 5.60.
As to `CC(C)(C)OC(=O)N[C@@H](C(=O)N1CCC[C@H]1C(=O)Nc1ccc(C#Cc2ccc(NC(=O)[C@@H]3CCCN3C(=O)[C@H](NC(=O)OC(C)(C)C)c3ccccc3)cc2)cc1)c1ccccc1`, the negative-log EC50 (pEC50) in the experiment with Hepatitis C virus [1] (Hepatitis C virus, subtype 1a) was 6.61; with Hepatitis C virus [2] (Hepatitis C virus, genotype 1b), 11.70; in experiment [3] (setting [4]), < 5.00.
`O=C(Nc1ccc(C#Cc2ccc(NC(=O)[C@@H]3CCCN3C(=O)C(c3ccccc3)N3CCC(O)CC3)cc2)cc1)[C@@H]1CCCN1C(=O)C(c1ccccc1)N1CCC(O)CC1` (single isomer, unassigned; diastereomer 2): the pEC50 was 6.22 in the experiment with Hepatitis C virus [1], 8.34 in the experiment on Hepatitis C virus [2] and 5.53 in experiment [3].
Regarding `O=C(Nc1ccc(/C=C/c2ccc(NC(=O)[C@@H]3CCCN3C(=O)[C@H](O)C3CCCCC3)cc2)cc1)[C@@H]1CCCN1C(=O)[C@H](O)C1CCCCC1`, the pEC50 in the experiment on Hepatitis C virus [1] (Hepatitis C virus, subtype 1a) was 5.33; in the experiment with Hepatitis C virus [2] (Hepatitis C virus, genotype 1b), > 8.34; in experiment [3] (setting [4]), < 5.00.
As to `CC(=O)N1CCN(C(C(=O)N2CCC[C@H]2C(=O)Nc2ccc(C#Cc3ccc(NC(=O)[C@@H]4CCCN4C(=O)C(c4ccccc4)N4CCN(C(C)=O)CC4)cc3)cc2)c2ccccc2)CC1` (stereo partly drawn), the pEC50 with Hepatitis C virus [1] (Hepatitis C virus, subtype 1a) was 7.43; in the experiment with Hepatitis C virus [2] (Hepatitis C virus, genotype 1b), 9.38; in experiment [3] (setting [4]) it was < 5.00.
On to `CCN(C)C(C(=O)N1CCC[C@H]1C(=O)Nc1ccc(C#Cc2ccc(NC(=O)[C@@H]3CCCN3C(=O)C(c3ccccc3)N(C)CC)cc2)cc1)c1ccccc1` (stereo partly drawn), for which the negative logarithm of the EC50 (pEC50) is 8.10 with Hepatitis C virus [1] (Hepatitis C virus, subtype 1a); ≥ 9.89 in the experiment on Hepatitis C virus [2] (Hepatitis C virus, genotype 1b); 5.55 in experiment [3] (setting [4]).
For the compound `CN(C)C(C)(C(=O)N1CCC[C@H]1C(=O)Nc1ccc(C#Cc2ccc(NC(=O)[C@@H]3CCCN3C(=O)C(C)(c3ccccc3)N(C)C)cc2)cc1)c1ccccc1` (stereo in doubt; 5l.1), the pEC50 was 7.00 in the experiment with Hepatitis C virus [1] and 6.16 in experiment [3].
Turning to `C[C@@](O)(C(=O)N1CCC[C@H]1C(=O)Nc1ccc(Br)cc1)c1ccccc1`, the pEC50 in the experiment on Hepatitis C virus [1] (Hepatitis C virus, subtype 1a) is < 5.89; in the experiment with Hepatitis C virus [2] (Hepatitis C virus, genotype 1b), 6.42.
